Experimental data taken from ChEMBL document CHEMBL1150225, “Cytotoxic cholestane glycosides from the bulbs of Ornithogalum saundersiae” (J Nat Prod, 2001).

Experiments:
BT-549 = test: Cytotoxicity against human BT549 cells; format: functional
U-251 = test: Cytotoxicity against human U251 cells; format: functional
HT-29 = test: Cytotoxicity against human HT-29 cells; format: functional
OVCAR-4 = test: Cytotoxicity against human OVCAR4 cells; format: functional
HCT-15 = test: Cytotoxicity against human HCT15 cells; format: functional
SNB-19 = test: Cytotoxicity against human SNB19 cells; format: functional
NCI-H460 = test: Cytotoxicity against human NCI-H460 cells; format: functional
OVCAR-3 = test: Cytotoxicity against human OVCAR-3 cells; format: functional
T47D = test: Cytotoxicity against human T47D cells; format: functional
Malme-3M = test: Cytotoxicity against human MALME-3M cells; format: functional
[1] = Cytotoxicity against human Hs 578T cells; format: functional
LOX IMVI = test: Cytotoxicity against human LOXIMVI cells; format: functional
HL-60 = test: Cytotoxicity against human HL60 cells after 72 hrs by MTT assay; format: functional, cell-based; settings: HL-60, 72 h
How it was run: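 HL-60 leukemia cells kept in RPMI 1640 with 10% fetal bovine serum, L-glutamine, 100 units/mL penicillin and 100 μg/mL streptomycin. Cells at 3 × 10^4 cells/mL exposed continuously to compound for 72 h. Growth read by MTT reduction. IC50 (50% inhibition) calculated from each compound's dose–response curve.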

SK-OV-3 = test: Cytotoxicity against human SKOV3 cells; format: functional
UACC-257 = test: Cytotoxicity against human UACC257 cells; format: functional
MDA-MB-231 = test: Cytotoxicity against human MDA-MB-231 cells; format: functional
HOP-92 = test: Cytotoxicity against human HOP92 cells; format: functional
OVCAR-8 = test: Cytotoxicity against human OVCAR8 cells; format: functional
ACHN = test: Cytotoxicity against human ACHN cells; format: functional
NCI-H23 = test: Cytotoxicity against human NCI-H23 cells; format: functional
RXF 393 = test: Cytotoxicity against human RXF393 cells; format: functional
SN12C = test: Cytotoxicity against human SN12C cells; format: functional
IGROV-1 = test: Cytotoxicity against human IGROV1 cells; format: functional
MCF7 = test: Cytotoxicity against human MCF7 cells; format: functional
NCI-H322M = test: Cytotoxicity against human NCI-H322M cells; format: functional
SNB-75 = test: Cytotoxicity against human SNB75 cells; format: functional
[2] = Cytotoxicity against human […] cells; format: functional
CCRF-CEM = test: Cytotoxicity against human CCRF-CEM cells; format: functional
SK-MEL-28 = test: Cytotoxicity against human SK-MEL-28 cells; format: functional
SR = test: Cytotoxicity against human SR cells; format: functional
[3] = read-out: pLC50 (the source's name) (converted)

COc1ccc(C(=O)O[C@H]2[C@H](O[C@@H]3[C@@H](OC(C)=O)[C@H](O[C@H]4C[C@H]5[C@@H]6CC=C7C[C@@H](O)CC[C@]7(C)[C@H]6CC[C@]5(C)[C@@]4(O)[C@H](C)C(=O)CCC(C)C)OC[C@@H]3O)OC[C@@H](O)[C@@H]2O)cc1
GI50 (BT-549): 1.82 nM | CC50 (BT-549; [3]): 4570 nM | TGI (BT-549; read-out: pTGI (converted)): 1700 nM | GI50 (U-251): 0.0257 nM | CC50 (U-251; [3]): 2510 nM | TGI (U-251; read-out: pTGI (converted)): 51.3 nM | GI50 (HT-29): 0.363 nM | CC50 (HT-29; [3]): 3720 nM | TGI (HT-29; read-out: pTGI (converted)): 302 nM | GI50 (OVCAR-4): 3.63 nM | CC50 (OVCAR-4; [3]): 5750 nM | TGI (OVCAR-4; read-out: pTGI (converted)): 2190 nM | GI50 (HCT-15): 11 nM | CC50 (HCT-15; [3]): 692 nM | TGI (HCT-15; read-out: pTGI (converted)): 95.5 nM | GI50 (SNB-19): 12.9 nM | CC50 (SNB-19; [3]): 2880 nM | TGI (SNB-19; read-out: pTGI (converted)): 331 nM | GI50 (NCI-H460): 0.159 nM | CC50 (NCI-H460; [3]): 2190 nM | TGI (NCI-H460; read-out: pTGI (converted)): 33.9 nM | GI50 (OVCAR-3): 9.55 nM | CC50 (OVCAR-3; [3]): 4680 nM | TGI (OVCAR-3; read-out: pTGI (converted)): 2000 nM | GI50 (T47D): 5.13 nM | CC50 (T47D; [3]): 7760 nM | TGI (T47D; read-out: pTGI (converted)): 1510 nM | GI50 (Malme-3M): 0.631 nM | CC50 (Malme-3M; [3]): 2400 nM | TGI (Malme-3M; read-out: pTGI (converted)): 2.29 nM | GI50 [1]: 0.0537 nM | CC50 [1, 3]: 2000 nM | TGI ([1]; read-out: pTGI (converted)): 0.741 nM | GI50 (LOX IMVI): 0.251 nM | CC50 (LOX IMVI; [3]): 91.2 nM | TGI (LOX IMVI; read-out: pTGI (converted)): 2.29 nM | GI50 (HL-60): 0.0347 nM | IC50 (HL-60): 0.25 nM | TGI (HL-60; read-out: pTGI (converted)): 182 nM | GI50 (SK-OV-3): 3.98 nM | CC50 (SK-OV-3; [3]): 10000 nM | TGI (SK-OV-3; read-out: pTGI (converted)): 1200 nM | GI50 (UACC-257): 0.933 nM | CC50 (UACC-257; [3]): 40.7 nM | TGI (UACC-257; read-out: pTGI (converted)): 1.29 nM | GI50 (MDA-MB-231): 19.1 nM | CC50 (MDA-MB-231; [3]): 5370 nM | TGI (MDA-MB-231; read-out: pTGI (converted)): 1290 nM | GI50 (HOP-92): 1.1 nM | CC50 (HOP-92; [3]): 3020 nM | TGI (HOP-92; read-out: pTGI (converted)): 32.4 nM | GI50 (OVCAR-8): 15.1 nM | CC50 (OVCAR-8; [3]): 5370 nM | TGI (OVCAR-8; read-out: pTGI (converted)): 1580 nM | GI50 (ACHN): 7.94 nM | CC50 (ACHN; [3]): 7240 nM | TGI (ACHN; read-out: pTGI (converted)): 2190 nM | GI50 (NCI-H23): 0.363 nM | CC50 (NCI-H23; [3]): 1290 nM | TGI (NCI-H23; read-out: pTGI (converted)): 110 nM | GI50 (RXF 393): 0.0708 nM | CC50 (RXF 393; [3]): 407 nM | TGI (RXF 393; read-out: pTGI (converted)): 18.2 nM | GI50 (SN12C): 1290 nM | CC50 (SN12C; [3]): 6760 nM | TGI (SN12C; read-out: pTGI (converted)): 2880 nM | GI50 (IGROV-1): 1.51 nM | CC50 (IGROV-1; [3]): 6920 nM | TGI (IGROV-1; read-out: pTGI (converted)): 1910 nM | GI50 (MCF7): 0.813 nM | CC50 (MCF7; [3]): 3630 nM | TGI (MCF7; read-out: pTGI (converted)): 1200 nM | GI50 (NCI-H322M): 26.9 nM | CC50 (NCI-H322M; [3]): 5010 nM | TGI (NCI-H322M; read-out: pTGI (converted)): 1290 nM | GI50 (SNB-75): 0.0417 nM | CC50 (SNB-75; [3]): 3020 nM | TGI (SNB-75; read-out: pTGI (converted)): 3.24 nM | GI50 [2]: 0.038 nM | CC50 [2, 3]: 2090 nM | TGI ([2]; read-out: pTGI (converted)): 0.219 nM | GI50 (CCRF-CEM): 0.1 nM | CC50 (CCRF-CEM; [3]): 1200 nM | TGI (CCRF-CEM; read-out: pTGI (converted)): 7.08 nM | GI50 (SK-MEL-28): 0.182 nM | CC50 (SK-MEL-28; [3]): 25.7 nM | TGI (SK-MEL-28; read-out: pTGI (converted)): 1.1 nM | GI50 (SR): 0.12 nM
